PMC10467613 (RSC Chemical Biology, 2023)

Columns and labels:
[1] = target: T1, HsIYD containing 2′-deoxyFMN (Homo sapiens, UniProt Q6PHW0, DEL2-31); assay: flavin fluorescence quenching titration; assay type: binding
T1 sequence (Q6PHW0 32-289): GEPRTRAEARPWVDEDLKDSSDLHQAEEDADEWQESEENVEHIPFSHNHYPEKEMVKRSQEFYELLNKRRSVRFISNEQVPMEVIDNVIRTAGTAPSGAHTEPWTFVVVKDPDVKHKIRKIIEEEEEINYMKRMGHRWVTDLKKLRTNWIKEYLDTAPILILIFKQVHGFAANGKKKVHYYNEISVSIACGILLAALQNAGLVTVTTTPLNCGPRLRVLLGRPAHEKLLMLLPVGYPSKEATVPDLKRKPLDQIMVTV
Method in brief: (§1)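 Enzyme: human IYD lacking residues 2–31 (SUMO fusion, tag removed) or T. neapolitana IYD (C-terminal His6; dithionite wash first). FMN was stripped on a Ni column with up to 1.5 M guanidinium HCl, then reloaded with 200 μM 2′-deoxyFMN for 4 h at 4 °C. Ligand was titrated into 3 μM enzyme in 100 mM potassium phosphate pH 7.4 at 25 °C. Flavin fluorescence (ex 450/em 516 nm) was read 2 min after each addition. Kd was fitted from ΔF/F0 versus total enzyme and total ligand.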

[2] = target: T2, TnIYD containing 2′-deoxyFMN (Thermotoga neapolitana, UniProt B9K712); assay: flavin fluorescence quenching titration; assay type: binding
T2 sequence (B9K712 1-186): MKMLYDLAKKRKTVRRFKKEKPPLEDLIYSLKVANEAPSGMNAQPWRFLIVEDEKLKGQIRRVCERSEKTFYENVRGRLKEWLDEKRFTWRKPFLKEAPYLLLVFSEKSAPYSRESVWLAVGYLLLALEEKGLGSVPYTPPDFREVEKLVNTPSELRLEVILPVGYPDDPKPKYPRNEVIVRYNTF
Method in brief: as §1

Structure (SMILES)	Kd [1] [µM]	Kd [2] [µM]
N[C@@H](Cc1ccc(O)c(F)c1)C(=O)O [F-Tyr, 3-Fluoro-L-tyrosine]	1500 ± 70	
COc1ccc(C[C@H](N)C(=O)O)cc1I [O-Me I-Tyr]		6.3 ± 0.7
